Data: ChEMBL document CHEMBL1275434, “In vitro evaluation of CBR-2092, a novel rifamycin-quinolone hybrid antibiotic: studies of the mode of action in Staphylococcus aureus” (Antimicrob Agents Chemother, 2008)
Converted amounts (≈) assume the structure as drawn. The source made the active and inactive calls. The calls are words filed in the database; no cut-off is given here.

Tests used:
Staphylococcus aureus [1] = test: Antimicrobial activity against Staphylococcus aureus CB1335 harboring rpoB H481Y, parC S80F, parE E474Q and gyrA S84L mutant genes selected after 0.8 ug/ml drug exposure by broth microdilution method; format: functional
Staphylococcus aureus [2] = test: Antimicrobial activity against Staphylococcus aureus CB1884 harboring rpoB R484H mutant gene, L520 deficient gyrA gene, gyrA S84L mutant gene, R236 duplicated par C gene and parC H103Y mutant gene; format: functional
Staphylococcus aureus [3] = test: Antimicrobial activity against Staphylococcus aureus CB1954 harboring rpoB H481Y, gyrA S84L, K809 deficient gyrA, parC S80F, parC A523D mutant genes selected after CBR-2092 exposure for 7 days by broth microdilution method; format: functional; conditions: CB1954, 168 h
How it was run: (§1)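 CLSI broth microdilution MIC in cation-adjusted Mueller-Hinton (MHII) broth supplemented with 0.002% (vol/vol) polysorbate 80, included to limit compound loss to plastic surfaces.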

Staphylococcus aureus [4] = test: Antimicrobial activity against Staphylococcus aureus CB1880 harboring rpoB R484H mutant gene by broth microdilution method; format: functional
How it was run: (§2)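 CLSI broth microdilution MIC in MHII broth with 0.002% (vol/vol) polysorbate 80. Isolates came from daily stepwise broth passage at sub-MIC drug (MHII without polysorbate 80, 10^6 CFU/ml inoculum, 20–24 h shaking at 37°C), were purified drug-free, and were sequenced at target loci.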

Staphylococcus aureus [5] = test: Inhibition of RNA synthesis in quinolone-resistant Staphylococcus aureus CB814 harboring gyrA S84L and parC S80F mutant genes assessed as decrease in [5,6-3H]uridine incorporation at 0.5 ug/ml; format: functional, organism-based
How it was run: (§3)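 Macromolecular synthesis time course in S. aureus, measuring incorporation of [methyl-3H]thymidine (DNA), [5,6-3H]uridine (RNA) or [2,3-3H]D-alanine (cell wall). At each time point, incorporation is expressed as percent of the DMSO-treated control culture. Incorporation at time zero is set to 100%.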

Staphylococcus aureus [6] = test: Antimicrobial activity against Staphylococcus aureus CB809 harboring rpoB H481Y and parC S80F mutant genes by broth microdilution method
Staphylococcus aureus [7] = test: Inhibition of RNA synthesis in rifamycin-resistant Staphylococcus aureus CB370 harboring rpoB H481Y mutant gene assessed as decrease in [5,6-3H]uridine incorporation at 0.5 ug/ml; format: functional, organism-based; how it was run: as §3
Staphylococcus aureus [8] = test: Antimicrobial activity against Staphylococcus aureus CB1882 harboring rpoB R484H mutant gene, L520 deficient gyrA gene and R236 duplicated parC gene by broth microdilution method; format: functional; how it was run: as §2
Staphylococcus aureus [9] = test: Activity at Staphylococcus aureus wild-type DNA topoisomerase 4 subunit ParC
How it was run: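 Recombinant S. aureus topoisomerase IV (wild-type ParC with ParE; specific activity 25 to 30 U per μg). Stopped with SDS/proteinase K. Linear DNA quantified on gel; CC50 is the mean of two or more assays.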

Staphylococcus aureus [10] = test: Antimicrobial activity against Staphylococcus aureus CB1880 harboring rpoB R484H mutant gene; format: functional
Staphylococcus aureus [11] = test: Antimicrobial activity against rifampin-sensitive Staphylococcus aureus CB190 harboring rpoB Q468L mutant gene by broth microdilution method; format: functional; how it was run: as §1
Staphylococcus aureus [12] = test: Antimicrobial activity against Staphylococcus aureus CB815 harboring rpoB H481Y, gyrA […] and parC S80F mutant genes by broth microdilution method; format: functional; how it was run: as §1
Staphylococcus aureus [13] = test: Inhibition of cell wall synthesis in Staphylococcus aureus CB190 assessed as decrease in [2,3-3H]D-alanine incorporation at 0.5 ug/ml; format: functional, organism-based
Staphylococcus aureus [14] = test: Antimicrobial activity against Staphylococcus aureus CB1326 harboring rpoB H481Y and gyrA S784F mutant genes selected after 0.2 ug/ml drug exposure by broth microdilution method; format: functional
How it was run: (§4)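 CLSI broth microdilution MIC in cation-adjusted Mueller-Hinton (MHII) broth with 0.002% (vol/vol) polysorbate 80. Single-step mutants were selected on agar […], purified by drug-free passage, their phenotype re-verified, and resistance loci sequenced.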

Staphylococcus aureus [15] = test: Antimicrobial activity against Staphylococcus aureus CB1947 harboring rpoB H481Y, gyrA S84L, E697 deficient gyrA, parC G167V mutant genes selected after CBR-2092 exposure for 20 days by broth microdilution method; conditions: CB1947, 480 h
Staphylococcus aureus [16] = test: Antimicrobial activity against Staphylococcus aureus CB1327 harboring rpoB H481Y and gyrA S84L mutant genes selected after 0.2 ug/ml drug exposure by broth microdilution method; format: functional; how it was run: as §4
Staphylococcus aureus [17] = test: Inhibition of cell wall synthesis in quinolone-resistant Staphylococcus aureus CB814 harboring gyrA S84L and parC S80F mutant genes assessed as decrease in [2,3-3H]D-alanine incorporation at 0.5 ug/ml; format: functional, organism-based; how it was run: as §3
Staphylococcus aureus [18] = test: Antimicrobial activity against Staphylococcus aureus CB1881 harboring rpoB R484H mutant gene and L520 deficient gyrA gene by broth microdilution method; format: functional; how it was run: as §2
Staphylococcus aureus [19] = test: Activity at Staphylococcus aureus DNA topoisomerase 4 subunit ParC S80F mutant
Staphylococcus aureus [20] = test: Antimicrobial activity against Staphylococcus aureus CB1953 harboring rpoB H481Y, gyrA S84L, gyrA V598I, parC S80F, parC R570H mutant genes selected after CBR-2092 exposure for 7 days by broth microdilution method; format: functional; conditions: CB1953, 168 h; how it was run: as §1
Staphylococcus aureus [21] = test: Antimicrobial activity against Staphylococcus aureus CB814 harboring […] and parC S80F mutant genes by agar dilution method; format: functional
How it was run: (§5)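 CLSI agar dilution MIC with cation-adjusted Mueller-Hinton (MHII) agar as the base medium.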

Staphylococcus aureus [22] = test: Antimicrobial activity against rifampin-sensitive Staphylococcus aureus CB190 harboring rpoB N474K mutant gene by broth microdilution method; format: functional; how it was run: as §1
Staphylococcus aureus [23] = test: Antimicrobial activity against rifampin-sensitive Staphylococcus aureus CB190 by broth microdilution method; format: functional; how it was run: as §1
[24] = Inhibition of Staphylococcus aureus wild-type RNA polymerase RpoB
How it was run: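 Recombinant S. aureus σA RNA polymerase holoenzyme in a single-round transcription assay using the pGL2B-T7A1-G-less template. The 272-nucleotide G-less RNA product was quantified by gel electrophoresis. IC50 is the concentration halving the product formed without test agent.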

Staphylococcus aureus [25] = test: Antimicrobial activity against Staphylococcus aureus CB1884 harboring rpoB R484H mutant gene, L520 deficient gyrA gene, gyrA S84L mutant gene, R236 duplicated par C gene and parC H103Y mutant gene by agar dilution method; format: functional
How it was run: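 CLSI agar dilution MIC on MHII base medium against stepwise-passage isolates; passage was in MHII broth without polysorbate 80, daily at 37°C.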

Staphylococcus aureus [26] = test: Antimicrobial activity against Staphylococcus aureus CB1421 harboring rpoB H481Y, parC S80F and gyrA S84L mutant genes selected after 0.18 ug/ml drug exposure by broth microdilution method; format: functional; how it was run: as §4
Staphylococcus aureus [27] = test: Antimicrobial activity against Staphylococcus aureus CB190 by broth microdilution method; format: functional
Staphylococcus aureus [28] = test: Antimicrobial activity against Staphylococcus aureus CB1334 harboring rpoB H481Y, parC S80F,Q27H and gyrA S84L mutant genes selected after 0.8 ug/ml drug exposure by broth microdilution method; format: functional
Staphylococcus aureus [29] = test: Antimicrobial activity against wild-type Staphylococcus aureus CB190 by broth microdilution method; format: functional; how it was run: as §1
Staphylococcus aureus [30] = test: Antimicrobial activity against Staphylococcus aureus CB815 harboring rpoB H481Y, gyrA […] and parC S80F mutant genes by agar dilution method; format: functional; how it was run: as §5

## CO[C@H]1/C=C/O[C@@]2(C)Oc3c(C)c(O)c4c(O)c(c(/C=N/N5CCC(N(C)C6([C@@H]7CCN(c8c(F)cn9c(=O)c(C(=O)O)cc(C%10CC%10)c9c8C)C7)CC6)CC5)c(O)c4c3C2=O)NC(=O)/C(C)=C\C=C\[C@H](C)[C@H](O)[C@@H](C)[C@@H](O)[C@@H](C)[C@H](OC(C)=O)[C@@H]1C
Staphylococcus aureus [1]
  MIC: > 16 µg/mL
Staphylococcus aureus [2]
  Time: 65 min
Staphylococcus aureus [3]
  MIC: 16 µg/mL (≈ 13.3 µM)
Staphylococcus aureus [4]
  MIC: 0.12 µg/mL (≈ 0.0996 µM)
Staphylococcus aureus [5]
  Activity: Active
Staphylococcus aureus [6]
  MIC: 0.25 µg/mL (≈ 0.207 µM)
Staphylococcus aureus [7]
  Activity: Active
Staphylococcus aureus [8]
  MIC: 1 µg/mL (≈ 0.83 µM)
Staphylococcus aureus [9]
  CC50: 1.7 µM
Staphylococcus aureus [10]
  Time: 43 min
Staphylococcus aureus [11]
  MIC: 0.25 µg/mL (≈ 0.207 µM)
Staphylococcus aureus [12]
  MIC: 1 µg/mL (≈ 0.83 µM)
Staphylococcus aureus [13]
  Activity: Active
Staphylococcus aureus [14]
  MIC: 0.5 µg/mL (≈ 0.415 µM)
Staphylococcus aureus [15]
  MIC: 4 µg/mL (≈ 3.32 µM)
Staphylococcus aureus [16]
  MIC: 0.5 µg/mL (≈ 0.415 µM)
Staphylococcus aureus [17]
  Activity: Active
Staphylococcus aureus [18]
  MIC: 0.5 µg/mL (≈ 0.415 µM)
Staphylococcus aureus [19]
  CC50: 2.7 µM
Staphylococcus aureus [20]
  MIC: 16 µg/mL (≈ 13.3 µM)
Staphylococcus aureus [21]
  MIC: 0.06 µg/mL (≈ 0.0498 µM)
Staphylococcus aureus [22]
  MIC: 0.25 µg/mL (≈ 0.207 µM)
Staphylococcus aureus [23]
  MIC: 0.015 µg/mL (≈ 0.0124 µM)
[24]
  IC50: 0.034 µM
Staphylococcus aureus [25]
  MIC: 4 µg/mL (≈ 3.32 µM)
Staphylococcus aureus [26]
  MIC: 1 µg/mL (≈ 0.83 µM)
Staphylococcus aureus [27]
  MIC: 0.015 µg/mL (≈ 0.0124 µM)
Staphylococcus aureus [28]
  MIC: 8 µg/mL (≈ 6.64 µM)
Staphylococcus aureus [29]
  MIC: 0.015 µg/mL (≈ 0.0124 µM)
Staphylococcus aureus [30]
  MIC: 0.25 µg/mL (≈ 0.207 µM)
